Measurements published in publication PMC8089085 (Drug Design, Development and Therapy, 2021).
Where two headings read alike, the source gives them in different places.

Tests used:
[1] = type: in vivo, human
Procedure, shortened: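 Randomized open-label three-way crossover in healthy subjects: six sequences, five per sequence, ≥7 days washout. SGLT2 inhibitor 25 mg, PPAR-γ agonist 0.5 mg or both given orally once daily for 5 days, fasting ≥8 h. EDTA plasma sampled predose and 0.33–24 h after fifth dose; UPLC-MS/MS, calibration 5.00–1000 ng/mL. Noncompartmental analysis; mixed-effect model giving geometric mean ratios with 90% CI.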

healthy subjects = assay: Tolerability assessment; type: in vivo, human; conditions: after multiple administrations in healthy subjects
Procedure, shortened: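 Healthy subjects given at least one dose were followed from first administration to study end. Monitoring covered vital signs (systolic and diastolic pressure, pulse rate), physical examinations and adverse events. Events were elicited by nonleading open questioning and individual interviews, and each was judged for relation to the investigational drug.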

[2] = empagliflozin, with vs without lobeglitazone
[3] = lobeglitazone, with vs without empagliflozin

| Compound | 90% CI of AUCtau combination therapy-to-monotherapy ratio [1, 2] | 90% CI of Cmax,ss combination therapy-to-monotherapy ratio [1, 2] | other tolerability parameters (laboratory test results, vital signs, physical examination) (healthy subjects) | 90% CI of AUCtau combination therapy-to-monotherapy ratio [1, 3] | 90% CI of Cmax,ss combination therapy-to-monotherapy ratio [1, 3] |
| --- | --- | --- | --- | --- | --- |
| OC[C@H]1O[C@@H](c2ccc(Cl)c(Cc3ccc(O[C@H]4CCOC4)cc3)c2)[C@H](O)[C@@H](O)[C@@H]1O [Empagliflozin] | 0.945–1.133 | 0.956–1.150 | no clinically significant findings |  |  |
| COc1ccc(Oc2cc(N(C)CCOc3ccc(CC4SC(=O)NC4=O)cc3)ncn2)cc1 (stereo not drawn) [Lobeglitazone] |  |  | no clinically significant findings | 0.851–1.018 | 0.869–0.995 |
